Assays:
Assay type in all cases: functional
[1] = tested on: Klebsiella pneumoniae; test: Antibacterial activity against KPC-2 producing Klebsiella pneumoniae isolate 209735 after 18 hrs in presence of BPL by CLSI broth microdilution method; details: isolate 209735, 18 h
Outline: (§1)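 CLSI broth microdilution against clinical isolates (ESBL E. coli, KPC-2 MDR K. pneumoniae, IMP-4 MDR P. aeruginosa; five per species). Iron limitation: Mueller-Hinton broth supplemented with 16 mg/liter 2,2'-bipyridyl to complex iron and induce iron uptake systems. Read-out: MIC.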

[2] = tested on: Pseudomonas aeruginosa; test: Antibacterial activity against IMP-4 producing Pseudomonas aeruginosa isolate 207272 after 18 hrs by CLSI broth microdilution method; details: isolate 207272, 18 h
[3] = tested on: Pseudomonas aeruginosa; test: Antibacterial activity against IMP-4 producing Pseudomonas aeruginosa isolate 207272 after 18 hrs in presence of BPL by CLSI broth microdilution method; details: isolate 207272, 18 h; outline: as §1
[4] = tested on: Escherichia coli; test: Selectivity index, ratio of MIC for against extended-spectrum beta-lactamase producing Escherichia coli isolate 212648 to MIC for extended-spectrum beta-lactamase producing Escherichia coli isolate 212648 in presence of BPL
[5] = tested on: Escherichia coli; test: Selectivity index, ratio of MIC for against extended-spectrum beta-lactamase producing Escherichia coli isolate 208687 to MIC for extended-spectrum beta-lactamase producing Escherichia coli isolate 208687 in presence of BPL
[6] = tested on: Escherichia coli; test: Antibacterial activity against Escherichia coli isolate 210737 after 18 hrs by CLSI broth microdilution method; details: isolate 210737, 18 h
[7] = tested on: Escherichia coli; test: Antibacterial activity against extended-spectrum beta-lactamase producing Escherichia coli isolate 106342 after 18 hrs by CLSI broth microdilution method; details: isolate 106342, 18 h
[8] = tested on: Klebsiella pneumoniae; test: Antibacterial activity against KPC-2 producing Klebsiella pneumoniae isolate 212232 after 18 hrs by CLSI broth microdilution method; details: isolate 212232, 18 h
[9] = tested on: Pseudomonas aeruginosa; test: Antibacterial activity against IMP-4 producing Pseudomonas aeruginosa isolate 212886 after 18 hrs in presence of BPL by CLSI broth microdilution method; details: isolate 212886, 18 h; outline: as §1
[10] = tested on: Escherichia coli; test: Selectivity index, ratio of MIC for against extended-spectrum beta-lactamase producing Escherichia coli isolate 106342 to MIC for extended-spectrum beta-lactamase producing Escherichia coli isolate 106342 in presence of BPL
[11] = tested on: Klebsiella pneumoniae; test: Antibacterial activity against KPC-2 producing Klebsiella pneumoniae isolate 209735 after 18 hrs by CLSI broth microdilution method; details: isolate 209735, 18 h
[12] = tested on: Klebsiella pneumoniae; test: Antibacterial activity against KPC-2 producing Klebsiella pneumoniae isolate 212229 after 18 hrs in presence of BPL by CLSI broth microdilution method; details: isolate 212229, 18 h; outline: as §1
[13] = tested on: Pseudomonas aeruginosa; test: Selectivity index, ratio of MIC for against IMP-4 producing Pseudomonas aeruginosa isolate 209471 to MIC for against IMP-4 producing Pseudomonas aeruginosa isolate 209471 in presence of BPL
[14] = tested on: Escherichia coli; test: Antibacterial activity against extended-spectrum beta-lactamase producing Escherichia coli isolate 209285 after 18 hrs by CLSI broth microdilution method; details: isolate 209285, 18 h
[15] = tested on: Klebsiella pneumoniae; test: Selectivity index, ratio of MIC for against KPC-2 producing Klebsiella pneumoniae isolate 209735 to MIC for against KPC-2 producing Klebsiella pneumoniae isolate 209735 in presence of BPL
[16] = tested on: Pseudomonas aeruginosa; test: Selectivity index, ratio of MIC for against IMP-4 producing Pseudomonas aeruginosa isolate 208247 to MIC for against IMP-4 producing Pseudomonas aeruginosa isolate 208247 in presence of BPL
[17] = tested on: Pseudomonas aeruginosa; test: Antibacterial activity against IMP-4 producing Pseudomonas aeruginosa isolate 209321 after 18 hrs in presence of BPL by CLSI broth microdilution method; details: isolate 209321, 18 h; outline: as §1
[18] = tested on: Escherichia coli; test: Selectivity index, ratio of MIC for against extended-spectrum beta-lactamase producing Escherichia coli isolate 209285 to MIC for extended-spectrum beta-lactamase producing Escherichia coli isolate 209285 in presence of BPL
[19] = tested on: Escherichia coli; test: Antibacterial activity against extended-spectrum beta-lactamase producing Escherichia coli isolate 106342 after 18 hrs in presence of BPL by CLSI broth microdilution method; details: isolate 106342, 18 h; outline: as §1
[20] = tested on: Pseudomonas aeruginosa; test: Antibacterial activity against IMP-4 producing Pseudomonas aeruginosa isolate 212886 after 18 hrs by CLSI broth microdilution method; details: isolate 212886, 18 h
[21] = tested on: Pseudomonas aeruginosa; test: Antibacterial activity against IMP-4 producing Pseudomonas aeruginosa isolate 208247 after 18 hrs by CLSI broth microdilution method; details: isolate 208247, 18 h
[22] = tested on: Escherichia coli; test: Selectivity index, ratio of MIC for against Escherichia coli isolate 210737 to MIC for Escherichia coli isolate 210737 in presence of BPL
[23] = tested on: Klebsiella pneumoniae; test: Selectivity index, ratio of MIC for against KPC-2 producing Klebsiella pneumoniae isolate 209632 to MIC for against KPC-2 producing Klebsiella pneumoniae isolate 209632 in presence of BPL
[24] = tested on: Escherichia coli; test: Antibacterial activity against extended-spectrum beta-lactamase producing Escherichia coli isolate 208687 after 18 hrs by CLSI broth microdilution method; details: isolate 208687, 18 h
[25] = tested on: Escherichia coli; test: Antibacterial activity against extended-spectrum beta-lactamase producing Escherichia coli isolate 212648 after 18 hrs in presence of BPL by CLSI broth microdilution method; details: isolate 212648, 18 h; outline: as §1
[26] = tested on: Pseudomonas aeruginosa; test: Selectivity index, ratio of MIC for against IMP-4 producing Pseudomonas aeruginosa isolate 207272 to MIC for against IMP-4 producing Pseudomonas aeruginosa isolate 207272 in presence of BPL
[27] = tested on: Klebsiella pneumoniae; test: Selectivity index, ratio of MIC for against KPC-2 producing Klebsiella pneumoniae isolate 212423 to MIC for against KPC-2 producing Klebsiella pneumoniae isolate 212423 in presence of BPL
[28] = tested on: Pseudomonas aeruginosa; test: Antibacterial activity against IMP-4 producing Pseudomonas aeruginosa isolate 209321 after 18 hrs by CLSI broth microdilution method; details: isolate 209321, 18 h
[29] = tested on: Klebsiella pneumoniae; test: Selectivity index, ratio of MIC for against KPC-2 producing Klebsiella pneumoniae isolate 212232 to MIC for against KPC-2 producing Klebsiella pneumoniae isolate 212232 in presence of BPL
[30] = tested on: Escherichia coli; test: Antibacterial activity against extended-spectrum beta-lactamase producing Escherichia coli isolate 212648 after 18 hrs by CLSI broth microdilution method; details: isolate 212648, 18 h
[31] = tested on: Klebsiella pneumoniae; test: Antibacterial activity against KPC-2 producing Klebsiella pneumoniae isolate 212232 after 18 hrs in presence of BPL by CLSI broth microdilution method; details: isolate 212232, 18 h; outline: as §1
[32] = tested on: Pseudomonas aeruginosa; test: Antibacterial activity against IMP-4 producing Pseudomonas aeruginosa isolate 209471 after 18 hrs in presence of BPL by CLSI broth microdilution method; details: isolate 209471, 18 h; outline: as §1
[33] = tested on: Escherichia coli; test: Antibacterial activity against Escherichia coli isolate 210737 after 18 hrs in presence of BPL by CLSI broth microdilution method; details: isolate 210737, 18 h; outline: as §1
[34] = tested on: Klebsiella pneumoniae; test: Selectivity index, ratio of MIC for against KPC-2 producing Klebsiella pneumoniae isolate 212229 to MIC for against KPC-2 producing Klebsiella pneumoniae isolate 212229 in presence of BPL
[35] = tested on: Klebsiella pneumoniae; test: Antibacterial activity against KPC-2 producing Klebsiella pneumoniae isolate 212423 after 18 hrs by CLSI broth microdilution method; details: isolate 212423, 18 h
[36] = tested on: Klebsiella pneumoniae; test: Antibacterial activity against KPC-2 producing Klebsiella pneumoniae isolate 212423 after 18 hrs in presence of BPL by CLSI broth microdilution method; details: isolate 212423, 18 h; outline: as §1
[37] = tested on: Klebsiella pneumoniae; test: Antibacterial activity against KPC-2 producing Klebsiella pneumoniae isolate 209632 after 18 hrs in presence of BPL by CLSI broth microdilution method; details: isolate 209632, 18 h; outline: as §1
[38] = tested on: Klebsiella pneumoniae; test: Antibacterial activity against KPC-2 producing Klebsiella pneumoniae isolate 209632 after 18 hrs by CLSI broth microdilution method; details: isolate 209632, 18 h
[39] = tested on: Escherichia coli; test: Antibacterial activity against extended-spectrum beta-lactamase producing Escherichia coli isolate 209285 after 18 hrs in presence of BPL by CLSI broth microdilution method; details: isolate 209285, 18 h; outline: as §1
[40] = tested on: Pseudomonas aeruginosa; test: Antibacterial activity against IMP-4 producing Pseudomonas aeruginosa isolate 208247 after 18 hrs in presence of BPL by CLSI broth microdilution method; details: isolate 208247, 18 h; outline: as §1
[41] = tested on: Pseudomonas aeruginosa; test: Antibacterial activity against IMP-4 producing Pseudomonas aeruginosa isolate 209471 after 18 hrs by CLSI broth microdilution method; details: isolate 209471, 18 h
[42] = tested on: Escherichia coli; test: Antibacterial activity against extended-spectrum beta-lactamase producing Escherichia coli isolate 208687 after 18 hrs in presence of BPL by CLSI broth microdilution method; details: isolate 208687, 18 h; outline: as §1
[43] = tested on: Klebsiella pneumoniae; test: Antibacterial activity against KPC-2 producing Klebsiella pneumoniae isolate 212229 after 18 hrs by CLSI broth microdilution method; details: isolate 212229, 18 h
[44] = tested on: Pseudomonas aeruginosa; test: Selectivity index, ratio of MIC for against IMP-4 producing Pseudomonas aeruginosa isolate 209321 to MIC for against IMP-4 producing Pseudomonas aeruginosa isolate 209321 in presence of BPL

CC(C)C(O/N=C(\C(=O)N[C@@H]1C(=O)N(S(=O)(=O)O)[C@@H]1CSc1nc2ccccc2o1)c1csc(N)n1)c1cc(=O)c(O)cn1O (some centres undefined)
4 µg/mL: MIC [8] | MIC [11] | MIC [14] | MIC [24] | MIC [35]
0.5 µg/mL: MIC [31] | MIC [33]
> 64 µg/mL: MIC [9] | MIC [17] | MIC [20] | MIC [28]
4: Selectivity Index [5]
1 µg/mL: MIC [6] | MIC [12] | MIC [19] | MIC [25] | MIC [42]
8: Selectivity Index [29]
2 µg/mL: MIC [1] | MIC [7] | MIC [30] | MIC [36] | MIC [37] | MIC [38] | MIC [39] | MIC [43]
2: Selectivity Index [4] | Selectivity Index [10] | Selectivity Index [15] | Selectivity Index [18] | Selectivity Index [22] | Selectivity Index [27] | Selectivity Index [34]
1: Selectivity Index [13] | Selectivity Index [16] | Selectivity Index [23] | Selectivity Index [26]
64 µg/mL: MIC [2] | MIC [3] | MIC [21] | MIC [32] | MIC [40] | MIC [41]

CC(C)C(O/N=C(\C(=O)NC1C(=O)N(S(=O)(=O)O)C12CCCCC2)c1csc(N)n1)c1cc(=O)c(O)cn1O (centres undefined)
2 - 8: Selectivity Index [4]
8: Selectivity Index [5] | Selectivity Index [18]
16 µg/mL: MIC [6] | MIC [8] | MIC [11] | MIC [19]
64 µg/mL: MIC [14] | MIC [17] | MIC [28] | MIC [40]
1: Selectivity Index [44]
8 µg/mL: MIC [33] | MIC [35] | MIC [38] | MIC [39] | MIC [43]
1 µg/mL: MIC [31]
2: Selectivity Index [10] | Selectivity Index [22] | Selectivity Index [23] | Selectivity Index [27] | Selectivity Index [34]
4: Selectivity Index [15]
16: Selectivity Index [29]
4 µg/mL: MIC [1] | MIC [12] | MIC [36] | MIC [37] | MIC [42]
> 64 µg/mL: MIC [2] | MIC [3] | MIC [9] | MIC [20] | MIC [21] | MIC [25] | MIC [30] | MIC [32] | MIC [41]
32 µg/mL: MIC [7] | MIC [24]

Source: ChEMBL document CHEMBL4152188, “Design, synthesis and biological evaluation of C(4) substituted monobactams as antibacterial agents against multidrug-resistant Gram-negative bacteria” (Eur J Med Chem, 2018)
